TAAR1 antag: antagonists of human TAAR1. inhibition, % at 3 µM. Q96RJ0. AID 624466. 360,000 compounds, 1.5% hits. CHO RD-HGA16 TAAR1, Fluo-8 calcium fluorescence, antagonist;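 active = inhibition above a per-plate cutoff, the mean inhibition of test compounds on that plate plus 3 SD, cut at about 49% in these data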
Target sequence (Q96RJ0 whole entry, looked up): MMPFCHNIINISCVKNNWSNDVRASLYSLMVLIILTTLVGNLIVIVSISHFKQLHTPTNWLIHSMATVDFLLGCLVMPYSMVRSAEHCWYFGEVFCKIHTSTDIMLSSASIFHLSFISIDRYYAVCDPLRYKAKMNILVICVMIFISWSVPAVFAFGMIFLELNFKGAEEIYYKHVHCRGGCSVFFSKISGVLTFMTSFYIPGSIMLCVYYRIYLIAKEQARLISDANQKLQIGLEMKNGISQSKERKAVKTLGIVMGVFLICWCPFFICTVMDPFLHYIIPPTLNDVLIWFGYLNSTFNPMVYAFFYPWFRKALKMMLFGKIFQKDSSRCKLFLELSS
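System: CHO RD-HGA16 cells bearing hTAAR1. Reagent: EC80 β-phenethylamine stimulus. Schedule: seeding 17-24 h prior, 75-min 37 °C, 30-min RT dye loading. Signal: Fluo-8 intracellular calcium dye fluorescence, real-time kinetic reads. Read-out: % inhibition from peak post-agonist over basal fluorescence ratio. Benchmarks: vehicle wells and EC80 agonist wells. Replicates: n of 1.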
OX1R antag-1: human HCRTR1 antagonism | O43613 | 330,000 compounds, 0.43% hits | inhibition, % at 5 µM | CHO/OX1R cells, Fluo-8 calcium fluorescence, orexin A;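 active = inhibition above its plate's threshold, mean inhibition of all tested compounds on the plate plus 3 SD, cut at about 37% in these data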
Target sequence (O43613 whole entry, looked up): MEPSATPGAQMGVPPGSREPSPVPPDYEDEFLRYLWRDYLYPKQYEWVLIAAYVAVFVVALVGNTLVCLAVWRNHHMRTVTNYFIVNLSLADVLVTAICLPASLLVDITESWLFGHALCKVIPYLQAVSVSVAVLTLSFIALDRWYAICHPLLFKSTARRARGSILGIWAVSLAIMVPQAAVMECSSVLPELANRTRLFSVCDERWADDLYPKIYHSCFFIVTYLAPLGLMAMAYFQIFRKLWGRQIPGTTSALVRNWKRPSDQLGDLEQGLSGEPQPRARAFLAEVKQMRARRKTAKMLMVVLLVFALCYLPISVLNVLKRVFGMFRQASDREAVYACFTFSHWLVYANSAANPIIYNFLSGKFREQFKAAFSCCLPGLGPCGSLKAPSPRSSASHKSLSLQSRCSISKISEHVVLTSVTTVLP
OX1R antag-2: blocks the human orexin 1 receptor | O43613 | OX1R-expressing cells, FRET antagonist read-out | inhibition, % at 6.6 µM | 330,000 compounds, 1.8% hits | AID 485270; in the data active = inhibition mostly above about 38%, no sharp cut-off; inactive = mostly below about 40%
TAAR1 agonist: human TAAR1 agonism. Q96RJ0. CHO RD-HGA16 TAAR1, Fluo-8 calcium fluorescence; vehicle wells 0%, saturating PEA agonist 100%. activation, % at 3 µM. 360,000 compounds, 0.99% hits. AID 624467;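 active = activation above the mean activation of all test compounds in the run plus 3 SD, cut at about 38% in these data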
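Test system: RD-HGA16 (CHO) cells co-expressing Gα16 and hTAAR1; dosing: one-point dosing at 3 µM (nominal); timing: 17-24 h seeding, 75 min 37 °C dye, 30 min RT; signal: kinetic Fluo-8 calcium fluorescence; read-out basis: % activation relative to PEA EC100 response; controls: DMSO and PEA EC100; replicates: n 1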
CHO parental Ca: counter-screen: ATP calcium response change in parental CHO cells; 330,000 compounds, 0.63% hits; parental CHO-K1, ATP-induced calcium, Fluo-8 fluorescence; inhibition, % at 5.6 µM;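 active = inhibition above that plate's mean sample inhibition plus 3 SD, cut at about 26% in these data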
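Test system: untransfected parental CHO cell line; also added: ATP stimulus; dosing: 5.6 µM, single dose; signal: calcium-sensitive Fluo-8 fluorescence; measure: percent inhibition of ATP-evoked calcium rise, normalized to controls; benchmarks: low control ATP plus DMSO, high control DMSO only; replication: one well per compound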
TAAR1 ag conf: human TAAR1 agonism, confirmed | shares compounds with TAAR1 agonist | CHO RD-HGA16 TAAR1, Fluo-8 calcium fluorescence; scaled: DMSO 0%, maximal phenethylamine 100% | activation, % at 3 µM | 2,400 compounds, 82% hits | AID 651783;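 active = activation above a cutoff set at the run's mean compound activation plus 3 SD, cut at about 39% in these data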
Ga16 nonsel ag: nonselective agonism, TAAR1 counter-screen; shares compounds with TAAR1 agonist; CHO-Ga16 parental, Fluo-8 calcium fluorescence; normalized to maximal ATP response, DMSO zero; activation, % at 3 µM; 2,400 compounds, 50% hits; AID 651787;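 active = activation above the run cutoff, the mean activation over all tested wells plus 3 SD, cut at about 12% in these data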
TAAR1 desens: TAAR1 response desensitization, agonist counter-screen; shares compounds with TAAR1 agonist; CHO RD-HGA16 hTAAR1, Fluo-8 calcium, beta-PEA response inhibition; inhibition, % at 3 µM; 2,400 compounds, 46% hits; AID 651951;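 active = inhibition above the run cutoff, the mean inhibition of all test compounds plus 3 SD, cut at about 49% in these data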;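 also: beta-PEA stimulus applied at its EC80; loss of beta-PEA calcium signal after compound pretreatment read as receptor desensitization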
Ga16 nonsel ant: nonselective Ga16 antagonism, counter-screen. shares compounds with TAAR1 agonist. CHO-Ga16 ATP-induced calcium, Fluo-8 fluorescence. inhibition, % at 3 µM. 2,400 compounds, 39% hits. AID 651952;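 active = inhibition above the plate's mean compound inhibition plus 3 SD, computed per plate, cut at about 22% in these data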
Hits are given with their value. Only some compounds are listed: those with a hit (about 4% of all), similar ones and a draw of the others.

Cc1cccc(N2C(=O)C(O)=C(C(=O)c3cccs3)C2c2ccc(C(C)C)cc2)n1 (stereo not given) was read as TAAR1 antag inactive, OX1R antag-1 inactive, OX1R antag-2 inactive, TAAR1 agonist 69, CHO parental Ca inactive, TAAR1 ag conf 80, Ga16 nonsel ag 67, TAAR1 desens 51 and Ga16 nonsel ant 33.
Screening CN(CC(=O)Nc1c(Cl)cccc1Cl)C(=O)C1CC(=O)N(Cc2ccccc2)C1 (stereo not given) returned TAAR1 antag inactive, OX1R antag-1 inactive, OX1R antag-2 inactive, TAAR1 agonist inactive and CHO parental Ca inactive.
`Cc1cc(O)cc(=O)n1-c1cc(C(F)(F)F)cc(C(F)(F)F)c1` gave TAAR1 antag inactive and TAAR1 agonist inactive.
Screening CCC(C)c1ccc(C(C)NC(=S)NCc2ccc(F)cc2)cc1 (stereo not given) returned TAAR1 antag inactive, OX1R antag-1 inactive, OX1R antag-2 inactive, TAAR1 agonist inactive and CHO parental Ca inactive.
For O=c1c2cc([N+](=O)[O-])ccc2sn1-c1ccccc1 the results were TAAR1 antag inactive and TAAR1 agonist inactive.
Screening c1ccc(CCN2CN(CCCN3CCOCC3)c3nc4ccccc4n3C2)cc1 returned OX1R antag-1 inactive, OX1R antag-2 inactive, CHO parental Ca inactive, Ga16 nonsel ag inactive and Ga16 nonsel ant inactive.
`CCCCCCCC[n+]1cccc(C(=O)N(CC)CC)c1` gave TAAR1 antag inactive, OX1R antag-1 inactive, OX1R antag-2 inactive, TAAR1 agonist inactive and CHO parental Ca inactive.
Screening CC(=O)Nc1cc2c(cc1Br)-c1ccccc1C2 returned TAAR1 antag inactive and TAAR1 agonist inactive.
For CCOc1ccccc1C=C1CCc2ccccc2C1=O the results were TAAR1 antag inactive and TAAR1 agonist inactive.
For Cc1c(Cl)cccc1Nc1nc(NCCO)c2ccccc2n1 the results were TAAR1 antag inactive, OX1R antag-1 inactive, OX1R antag-2 inactive, TAAR1 agonist 49.5, CHO parental Ca inactive, TAAR1 ag conf 82.8, Ga16 nonsel ag inactive, TAAR1 desens 83.7 and Ga16 nonsel ant inactive.
Nc1nc(CN2CCCCCC2)nc(Nc2ccccc2)n1 was read as TAAR1 antag inactive, OX1R antag-1 inactive, OX1R antag-2 inactive, TAAR1 agonist inactive and CHO parental Ca inactive.
C=CCc1c(C)[nH]c(=O)[nH]c1=O was read as TAAR1 antag inactive, OX1R antag-1 inactive, OX1R antag-2 inactive, TAAR1 agonist 72, CHO parental Ca inactive, TAAR1 ag conf inactive, Ga16 nonsel ag inactive, TAAR1 desens inactive and Ga16 nonsel ant inactive.
Screening S=c1[nH]nc(-c2ccncc2)n1/N=C/c1cn(-c2ccccc2)nc1-c1ccccc1 returned TAAR1 antag inactive, OX1R antag-1 inactive, OX1R antag-2 52, TAAR1 agonist 82, CHO parental Ca inactive, TAAR1 ag conf 76, Ga16 nonsel ag 17, TAAR1 desens 61 and Ga16 nonsel ant inactive.
For Clc1ccc(Cn2ncc3c(N4CCCCC4)ncnc32)cc1 the results were TAAR1 antag 51.7, OX1R antag-1 inactive, OX1R antag-2 inactive, TAAR1 agonist 47.6, CHO parental Ca inactive, TAAR1 ag conf 44.8, Ga16 nonsel ag 24.2, TAAR1 desens inactive and Ga16 nonsel ant 24.3.
Screening CCOC(=O)C1C(=O)C=C(c2ccc(C)cc2)CC1c1ccccc1 (stereo not given) returned TAAR1 antag inactive, OX1R antag-1 inactive, OX1R antag-2 inactive, TAAR1 agonist inactive and CHO parental Ca inactive.
For Cc1cc2c(cn1)C(CCC#N)(CCC#N)c1ccccc1-2 the results were TAAR1 antag inactive, OX1R antag-1 inactive, OX1R antag-2 inactive, TAAR1 agonist inactive and CHO parental Ca inactive.
For O=C(O)c1ccc(N/N=C/C(Br)=C/c2ccccc2)cc1 the results were TAAR1 antag 60, OX1R antag-1 inactive, OX1R antag-2 inactive, TAAR1 agonist 122, CHO parental Ca inactive, TAAR1 ag conf inactive, Ga16 nonsel ag 19, TAAR1 desens inactive and Ga16 nonsel ant inactive.
Screening COc1ccccc1NC(=O)C(=O)NCC(c1ccco1)N1CCc2ccccc2C1 (stereo not given) returned TAAR1 antag inactive, OX1R antag-1 inactive, OX1R antag-2 inactive, TAAR1 agonist 83.4, CHO parental Ca inactive, TAAR1 ag conf 64.0, Ga16 nonsel ag inactive, TAAR1 desens inactive and Ga16 nonsel ant inactive.
For C/C=C(\C)C(=O)OC1c2c(ccc3ccc(=O)oc23)OC(C)(C)C1OC(C)=O (stereo not given) the results were TAAR1 antag 62.2, OX1R antag-1 inactive, OX1R antag-2 inactive, TAAR1 agonist 50.8, CHO parental Ca inactive, TAAR1 ag conf 45.5, Ga16 nonsel ag 29.1, TAAR1 desens 79.1 and Ga16 nonsel ant 53.7.
CC(C)[C@H](NC(=O)c1ccc(Cl)cc1Cl)C(=O)N1CCC[C@H]1C(=O)NCCc1ccccc1Cl was read as TAAR1 antag 76.4, TAAR1 agonist 50.4, TAAR1 ag conf 73.2, Ga16 nonsel ag inactive, TAAR1 desens 92.3 and Ga16 nonsel ant inactive.
`COC(=O)C1=C(C)N(Cc2ccccc2C(F)(F)F)C(=NCc2ccc3c(c2)OCO3)NC1c1cccc(F)c1` (stereo not given) gave TAAR1 antag inactive and TAAR1 agonist inactive.
For O=C(O)C1C2CCC(C2)C1C(=O)NCCc1cccc(Cl)c1 (stereo not given) the results were TAAR1 antag 85.8, OX1R antag-1 inactive, OX1R antag-2 inactive, TAAR1 agonist 76.0, CHO parental Ca inactive, TAAR1 ag conf 88.5, Ga16 nonsel ag inactive, TAAR1 desens 73.3 and Ga16 nonsel ant inactive.
For O=C(O)C1C2C=CC(C3CC23)C1C(=O)NCCc1ccccc1 (stereo not given) the results were TAAR1 antag 93, OX1R antag-1 inactive, OX1R antag-2 inactive, TAAR1 agonist 91, CHO parental Ca inactive, TAAR1 ag conf 96, Ga16 nonsel ag inactive, TAAR1 desens 97 and Ga16 nonsel ant inactive.
CC(C)NC(=O)C1(C)CSCC(=O)N1Cc1cccc(F)c1 (stereo not given) was read as TAAR1 antag inactive and TAAR1 agonist inactive.

Screening data (PubChem BioAssay)
